Where a SMILES comes first, the peptide text is derived from it. Bridges are numbered along the chain shown (N, C = ends). Where no end group is shown, it is not given here.
Key:
[1] = tested on: HUVEC; assay: Western blot of cytosolic fractions for LC3 and cathepsins; type: cell-based, human
Summary of the method: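 Cytosolic fractions came from treated HUVEC using a subcellular fractionation kit. Proteins were resolved by SDS-PAGE, blotted to PVDF and checked for equal loading with 0.05% Ponceau S. Blots were blocked in 5% milk or BSA, probed overnight at 4°C for cathepsin C, cathepsin D and LC3B, and detected by peroxidase secondary antibodies with ECL. Lysosomes were labelled with 100 nM LysoTracker Red for 1 h before paraformaldehyde fixation.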

[2] = tested on: proliferating HUVEC; assay: Cytotoxicity assay; type: cell-based
[3] = tested on: HUVEC; assay: Flow cytometry assay of CLIC1 cell surface expression in suspended HUVEC; type: cell-based, human; settings: peptide 300 μM
[4] = tested on: fibronectin; settings: cited from earlier work
[5] = tested on: fibrinogen; settings: cited from earlier work
[6] = tested on: DU145 subcutaneous xenografts; assay: DU145 tumor treatment study; type: in vivo, mice; settings: 300 μg i.p. 3x/week
Summary of the method: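 Male athymic nude mice carried 2-week-old subcutaneous DU145 flank xenografts averaging 40 mm3 at the start. They received carrier or test compound (300 μg) intraperitoneally three times per week. Tumour volume was measured with calipers at each treatment time point, and mice were weighed on day 15. Groups were compared by unpaired two-tailed t test or one-way ANOVA with Tukey post hoc test.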

[7] = molecular target: CLIC1 (Homo sapiens, UniProt O00299); assay: Saturation binding assay
Summary of the method: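 Copper-coated microtiter wells were coated with 2 μg/ml purified His-tagged human CLIC1. Wells were incubated 1 h at room temperature with varying concentrations of carboxyfluorescein-labelled peptide in TBS with 200 mM n-octyl-β-D-glucoside and 1 mM CaCl2. After TBS washes, fluorescence was read at ex 485/em 520. Signal from His-tagged nucleolin-coated wells was subtracted as non-specific binding. Kd was derived from the binding curves.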

[8] = tested on: neonatal human dermal fibroblasts (NHDF); assay: LDH release in fibroblasts; type: cell-based; settings: 150 μg/ml, 24 hours, 37°C
Summary of the method: (§1)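 Cells were grown at 37°C in humidified 5% CO2 and treated at about 50% confluence. Test compound (2 mg/ml stock in H2O) was added at 150 μg/ml in 2% FBS for 24 h at 37°C. LDH release was read with a commercial kit and normalised to background death in untreated cells. 0.1% (v/v) Triton X-100 defined maximal release.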

[9] = tested on: human bladder epithelial cells (HBEC); assay: LDH release in epithelial cells; type: cell-based; settings: 150 μg/ml, 24 hours, 37°C
Summary of the method: as §1

For “CGLKIQKNEC (disulfide 1-10 (inferred)) [CLT1-IK1]”, the “LC3-II conversion (autophagy marker)” value ([1]; HUVEC cytosolic fractions, 7 hours, 7.5–75 μg/ml, immunoblot) was “did not induce” and the “lysosome dysfunction (cathepsin C and D leakage, lysotracker)” value ([1]; HUVEC, 75 μg/ml 24 hours immunoblot, 10 μg/ml fluorescein-conjugated peptide, lysotracker) was “did not induce”.
With GRGDSP [reference compound] the “effect on cytotoxic function of CLT1” value ([2]; HUVEC, peptide 300 μM, 24 hours, LDH release) was “inhibited the cytotoxic function of CLT1” and the “effect on CLIC1 cell surface localization induced by CLT1-fibronectin co-aggregates” value [3] was “partially inhibited”.
In the case of GRADSP, the “effect on CLIC1 cell surface localization induced by CLT1-fibronectin co-aggregates” value [3] is reported as “not by an inactive peptide”.
With CO/C1=C\C(C)=C\[C@@H](C)[C@@H](O)[C@@H](C)C/C(C)=C/C=C/[C@H](OC)[C@@H]([C@@H](C)[C@@H](O)[C@H](C)[C@@]2(O)C[C@@H](O)[C@H](C)[C@@H](C(C)C)O2)OC1=O [bafilomycin A1, reference compound] the “effect of pretreatment on CLT1 cytotoxicity (LDH release)” value ([2]; HUVEC, 20 nM bafilomycin A1 for 1 hour prior to CLT1 25 μg/ml for 24 hours) was “ameliorated cytotoxicity of CLT1”.
For anginex, the “aggregate formation when mixed with fibronectin” value [4] is listed as “form large insoluble aggregates” and the “aggregate formation when mixed with fibrinogen” value [5] is listed as “form large insoluble aggregates”.
In the case of CC[C@H](C)[C@@H]1NC(=O)[C@H](CC(C)C)NC(=O)CNC(=O)[C@@H](N)CSSC[C@@H](C(=O)O)NC(=O)[C@H](CCC(=O)O)NC(=O)[C@H](CC(N)=O)NC(=O)[C@H](CCCCN)NC(=O)[C@H](CCC(N)=O)NC(=O)[C@H]([C@@H](C)CC)NC1=O [CLT1] (H-CGLIIQKNEC-OH; disulfide 1-10), the “body weight of the mice” value ([6]; day 15 of the treatment study) is reported as “remained unchanged”, the Kd [7] is reported as 10.2 µM and the “CLT1-induced cytotoxicity at 4°C” value ([2]; HUVEC cultured at 4°C versus 37°C, 150 μg/ml, 24 hours, LDH release) is reported as “protected endothelial cells from CLT1-induced cytotoxicity”. The “cytotoxicity of CLT1 after CLIC1 knockdown” value ([2]; HUVEC, CLIC1 siRNA versus control siRNA, 24 hours, LDH release) was “significantly reduced”, the “earliest time at which cytotoxicity was detected” value ([2]; HUVEC, LDH release over time) was 3.5 h and the “cytotoxicity in fibroblasts (LDH release)” value [8] was “little effect”. For the same compound, the “cytotoxicity in epithelial cells (LDH release)” value [9] was “little effect”.
In the case of “CNAGESSKNC (disulfide 1-10 (inferred)) [CLT2, reference compound]”, the “tumor growth (tumor volume)” value ([6]; DU145 xenografts, n=12/treatment group) is reported as “no anti-angiogenic or anti-tumor effects”.

Reference: article PMC3320048 (Angiogenesis, 2011)
